The test system of test [1] is Huh7 cells. The test can be described thus: Ferroptosis inhibitor. The format is cell-based, human. As to conditions: Huh7, co-treated with 10 μM 6c for 72 h.
For the next test, the system named is HepG2 cells. Nature of the test: MTT cell viability assay, HepG2. It counts as cell-based, human. The settings on record: for IC50: Homo sapiens, HepG2, 72 h, read-out: IC50 (μM) HepG2. On the technique in general: Formazan colour is commonly taken as a measure of viable cells.
The test system of test [2] is Huh7 cells. Nature of the test: MTT cell viability assay, Huh7. The format is cell-based, human. The settings on record: for IC50: Homo sapiens, Huh-7, 72 h, read-out: IC50 (μM) Huh7.
Test [3] has as its system LO2 cells (normal human hepatocytes). The test can be described thus: MTT cytotoxicity assay, normal liver cells LO2. The format is cell-based. As to conditions: L02, 72 h, read-out: IC50 (μM) LO2. Summed up:
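LO2 normal human hepatocytes were grown in DMEM with 10% FBS and seeded at 5×10^3 cells per well overnight. Test compound was added at 0.1, 0.3, 1, 3, 10, 30 and 100 μM for up to 72 h. Viability was read by MTT: 0.5 mg/mL for 4 h, medium removed, DMSO added, absorbance measured. Experiments were repeated at least three times.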

In the next test the test system is Hep3B cells. The test can be described thus: MTT cell viability assay, Hep3B. It counts as cell-based, human. As to conditions: for IC50: Homo sapiens, Hep3B, 72 h, read-out: IC50 (μM) Hep3B.
The subject of test [4] is Huh7 cells. Nature of the test: NAC intervention experiment. It counts as cell-based, human. As to conditions: 5 or 10 mm N-acetylcysteine with 10 μM 6c for 24, 48, 72 h.

This note sets out measurements from publication PMC11776411 (Journal of Hepatocellular Carcinoma, 2025).

What is called IC50 is the concentration that inhibits the measured activity by half.

On to `Clc1cccc(CN=C2Nc3ccccc3NC23CCNCC3)c1` [Liproxstatin-1], for which the “reversal of 6c-induced cell death” value in the test with Huh7 cells [1] is “reversed cell death in a concentration-dependent manner”.
For `CNC(=O)c1cc(Oc2ccc(NC(=O)Nc3ccc(Cl)c(C(F)(F)F)c3)cc2)ccn1` [Sorafenib], the values for the 50% inhibitory concentration (IC50) (with HepG2 cells; with Huh7 cells [2]; in test [3]) were 6.45 ± 0.32 µM, 3.09 ± 0.08 µM and 8.63 ± 0.12 µM, respectively.
For the molecule `C[C@H]1[C@H](OC(=O)CCC(=O)O)O[C@@H]2O[C@@]3(C)CC[C@H]4[C@H](C)CC[C@@H]1[C@@]24OO3` [AS, Artesunate], the half-inhibitory concentration (IC50) with HepG2 cells is 42.8 ± 1.44 µM; in the test with Hep3B cells it was 44.2 ± 2.16 µM; in the test with Huh7 cells [2], 47.5 ± 1.39 µM; in test [3], 72.3 ± 1.37 µM. In the test on HepG2 cells (SI1 = IC50 LO2/IC50 HepG2), the “Selectivity Index SI 1” value was 1.7. Moreover, in the test on Hep3B cells (SI3 = IC50 LO2/IC50 Hep3B), the “Selectivity Index SI 3” value was found to be 1.6. In the test on Huh7 cells [2] (SI2 = IC50 LO2/IC50 Huh7), the “Selectivity Index SI 2” value amounted to 1.5.
On to `CNC(=O)c1cc(Oc2ccc(N)cc2)ccn1` [Compound 1, 4-(4-aminophenoxy)-N-methyl-2-pyridinecarboxamide], for which the IC50 in the test on Hep3B cells and in the test on Huh7 cells [2] was > 100 µM in each case.
As for `CC(=O)N[C@@H](CS)C(=O)O` [N-acetylcysteine], the “reversal of 6c inhibition of proliferation” value in the test with Huh7 cells [4] was “reversed the inhibitory effect of 6c on proliferation of Huh7 cells in time- and concentration-dependent manner”.
